Results: ChEMBL document CHEMBL1122118, “Novel opiates and antagonists. 4. 7-Alkanoylhydromorphones” (1982)
Active and inactive are the calls of the source. The rule behind the calls is not given here.

Legend:
Mus musculus [1] = organism: Mus musculus; test: Agonistic activity by mouse acetic acid writhing test.; type: functional
Rattus norvegicus [2] = organism: Rattus norvegicus; test: Antagonistic activity was measured by Rat tail-flick morphine antagonist procedure; type: functional
How it was run: (§1)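 Rat tail-flick test: the compound's ability to block analgesia from a fixed challenge dose of morphine was scored across a dose-response.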

Mus musculus [3] = test: Agonistic activity was measured by Mouse acetic acid writhing test; IA is Inactive at highest dose tested (10 mg/Kg); type: functional, organism-based
Rattus norvegicus [4] = test: Antagonistic activity was measured by Rat tail-flick morphine antagonist procedure; IA is Inactive at highest dose tested (10 mg/Kg); type: functional, organism-based; how it was run: as §1
Rattus norvegicus [5] = organism: Rattus norvegicus; test: Antagonistic activity was measured by Rat tail-flick morphine antagonist procedure; unable to achieve satisfactory dose response; type: functional, organism-based; how it was run: as §1

SMILES | ED50 (Mus musculus [1]) [mg/kg] | AD50 (Rattus norvegicus [2]) [mg/kg] | other results
COc1ccc2c3c1OC1C(=O)CCC4C(C2)N(CC2CC2)CCC314 (stereo not drawn) | 17 | 3.4 | –
CCCC(=O)C1CC2C3Cc4ccc(OC)c5c4C2(CCN3CC2CC2)C(O5)C1=O (stereo not drawn) | 2.8 | 8.1 | –
CC(=O)C1CC2C3Cc4ccc(O)c5c4C2(CCN3CC2CC2)C(O5)C1=O (stereo not drawn) | 4 | 1.3 | –
COc1ccc2c3c1O[C@H]1C(=O)CC[C@H]4[C@@H](C2)N(C)CC[C@]314 [HYDROCODONE] | 1.06 | – | –
COc1ccc2c3c1OC1C(=O)C(C(=O)c4ccccc4)CC4C(C2)N(CC2CC2)CCC314 (stereo not drawn) | – | 8 | –
CCCC(=O)C1CC2C3Cc4ccc(O)c5c4C2(CCN3C)C(O5)C1=O (stereo not drawn) | 5.2 | – | –
CN1CC[C@]23c4c5ccc(O)c4O[C@H]2C(=O)CC[C@H]3[C@H]1C5 [HYDROMORPHONE] | 0.08 | – | –
CCCCCC(=O)C1CC2C3Cc4ccc(OC)c5c4C2(CCN3C)C(O5)C1=O (stereo not drawn) | 4 | – | –
CCCC(=O)C1CC2C3Cc4ccc(OC)c5c4C2(CCN3C)C(O5)C1=O (stereo not drawn) | – | – | ED50 (Mus musculus [3]): inactive
CCCCCCC(=O)C1CC2C3Cc4ccc(O)c5c4C2(CCN3CC2CC2)C(O5)C1=O (stereo not drawn) | 0.4 | – | AD50 (Rattus norvegicus [4]): inactive
CCCCCC(=O)C1CC2C3Cc4ccc(OC)c5c4C2(CCN3CC2CC2)C(O5)C1=O (stereo not drawn) | – | – | AD50 (Rattus norvegicus [4]): inactive
CCC(=O)C1CC2C3Cc4ccc(O)c5c4C2(CCN3CC2CC2)C(O5)C1=O (stereo not drawn) | – | 0.52 | ED50 (Mus musculus [3]): inactive
CC(C)C(=O)C1CC2C3Cc4ccc(O)c5c4C2(CCN3CC2CC2)C(O5)C1=O (stereo not drawn) | – | 0.81 | –
O=C(c1ccccc1)C1CC2C3Cc4ccc(O)c5c4C2(CCN3CC2CC2)C(O5)C1=O (stereo not drawn) | – | 0.24 | –
CCCCC(=O)C1CC2C3Cc4ccc(OC)c5c4C2(CCN3CC2CC2)C(O5)C1=O (stereo not drawn) | > 10 | – | AD50 (Rattus norvegicus [4]): inactive
CN1CC[C@]23c4c5ccc(O)c4O[C@H]2[C@@H](O)C=C[C@H]3[C@H]1C5 [MORPHINE] | 0.79 | – | –
CCCCCCC(=O)C1CC2C3Cc4ccc(OC)c5c4C2(CCN3CC2CC2)C(O5)C1=O.Cl (stereo not drawn) | > 10 | >10 | –
CCCCCC(=O)C1CC2C3Cc4ccc(O)c5c4C2(CCN3CC2CC2)C(O5)C1=O (stereo not drawn) | – | 22 | –
COc1ccc2c3c1OC1C(=O)C(C(C)=O)CC4C(C2)N(CC2CC2)CCC314 (stereo not drawn) | > 10 | >10 | –
O=C1CCC2C3Cc4ccc(O)c5c4C2(CCN3CC2CC2)C1O5 (stereo not drawn) | 1.3 | 0.19 | –
COc1ccc2c3c1OC1C(=O)C(C(=O)C(C)C)CC4C(C2)N(CC2CC2)CCC314 (stereo not drawn) | – | 2.8 | –
O=C(c1ccc(F)cc1)C1CC2C3Cc4ccc(O)c5c4C2(CCN3CC2CC2)C(O5)C1=O (stereo not drawn) | > 10 | ~10 | –
CC(C)(C)CC(=O)C1CC2C3Cc4ccc(O)c5c4C2(CCN3CC2CC2)C(O5)C1=O (stereo not drawn) | – | >10 | ED50 (Mus musculus [3]): inactive
CO[C@@]12CC[C@@]3(C[C@@H]1[C@](C)(O)C(C)(C)C)[C@H]1Cc4ccc(O)c5c4[C@@]3(CCN1CC1CC1)[C@H]2O5 [BUPRENORPHINE] | 0.13 | – | AD50 (Rattus norvegicus [5]): unable to achieve satisfactory dose response
COc1ccc2c3c1OC1C(=O)C(C(C)=O)CC4C(C2)N(C)CCC314 (stereo not drawn) | 23.5 | – | –
CCC(=O)C1CC2C3Cc4ccc(OC)c5c4C2(CCN3CC2CC2)C(O5)C1=O (stereo not drawn) | > 10 | 6.5 | –
COc1ccc2c3c1OC1C(=O)C(C(=O)c4ccc(F)cc4)CC4C(C2)N(CC2CC2)CCC314 (stereo not drawn) | – | >10 | ED50 (Mus musculus [3]): inactive
CCCCC(=O)C1CC2C3Cc4ccc(O)c5c4C2(CCN3CC2CC2)C(O5)C1=O (stereo not drawn) | – | 3.3 | –
CCCC(=O)C1CC2C3Cc4ccc(O)c5c4C2(CCN3CC2CC2)C(O5)C1=O (stereo not drawn) | – | 2.6 | –
